Series [1] can be described thus: Inhibition of PI3K in human PC3 cells assessed as reduction in AKT phosphorylation at Ser473 measured after 2 hrs by fluorescence assay. The format is cell-based. The settings on record: PC-3, 2 h.
Another series concerns MCF7. In words: Antiproliferative activity against human MCF7 cells harboring PIK3CA E545K mutant after 72 hrs by MTT assay. The format is functional, cell-based. Conditions: MCF7, 72 h. In general terms: Tetrazolium assays rely on reduction of a dye to a coloured formazan, in cell work by metabolically active cells.
Another series relates to T47D. The experiment in a line: Antiproliferative activity against human T47D cells harboring PI3KCA H1047R mutant after 72 hrs by MTT assay. The format is functional, cell-based.
The target of series [2] is PI3-kinase p110-alpha/p85-alpha (Homo sapiens, UniProt P42336). In words: Inhibition of recombinant human full length N-terminal His-tagged p110alpha/p85alpha expressed in baculovirus expression system using PIP2 as substrate measured after 1 hr by Alexa633 Tracer-based fluorescence polarization assay. The gist of the method:
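PI3Kα enzyme inhibition; IC50 is the mean of duplicate measurements.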
For orientation: Polarisation of emitted light reports the rotation of a fluorescent probe.

Series [3] in a line: Intrinsic clearance in human liver microsomes at […] pretreated up to 45 mins followed by NADPH addition and measured by LC-MS/MS analysis. The format is ADME, microsome. Conditions: read-out: CLH. For orientation: Liver microsomes are vesicles of endoplasmic reticulum, rich in cytochrome P450 enzymes.
Series [4] in a line: Intrinsic clearance in mouse liver microsomes at […] pretreated up to 45 mins followed by NADPH addition and measured by LC-MS/MS analysis. Conditions: read-out: CLH. The format is ADME, microsome.
The test system of series [5] is HT-29. In words: Cell cycle arrest in human HT-29 cells assessed as accumulation at G2/M phase at 0.111 to 3 uM after 24 hrs by propidium iodide staining based flow cytometry. The format is functional.
A further series concerns HUVEC. The experiment in a line: Cytotoxicity against HUVEC after 72 hrs by MTT assay. The format is cell-based. The settings on record: Homo sapiens.
The test system of series [6] is HT-29. The experiment in a line: Antitumor activity against human HT-29 cells harboring PIK3CA P449T mutant xenografted in Balb/c nu/nu mouse assessed as tumor growth inhibition at 15 mg/kg, po administered daily via gavage for 27 days relative to control. The format is functional. The settings on record: HT-29, po, 648 h, read-out: TGI. The gist of the method: (§1)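 Balb/c nu/nu mice carrying HT-29 xenografts were dosed by daily oral gavage for 27 days, starting when mean tumor size was about 240 mm³; vehicle group as control. Tumor volume estimated over time, and TGI calculated after 27 days. Mean ± SEM, n = 6. Dunnett's multiple comparison test.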

For the next series, the system named is Mus musculus. In words: Toxicity in Balb/c nu/nu mouse xenografted with human HT-29 cells harboring PIK3CA P449T mutant assessed as body weight loss at 60 mg/kg, po administered daily via gavage for 10 days relative to control. Conditions: in vivo, 240 h.
For series [7], the target named is Serine/threonine-protein kinase ATR (Homo sapiens) (UniProt Q13535). In words: Inhibition of ATR in human HT-29 cells assessed as reduction in camptothecin-induced Chk1 phosphorylation at Ser345 residue up to 10 uM pretreated for 1 hr followed by camptothecin addition. The format is cell-based. The gist of the method: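 HT-29 cells were pretreated with compound for 1 h, then exposed to camptothecin to induce DNA damage. ATR activity was read as phosphorylation of its substrate Chk1, with total Chk1 and β-actin as internal controls. […] served as reference inhibitor.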
Chain of Serine/threonine-protein kinase ATR (Homo sapiens) (Q13535 whole entry, looked up): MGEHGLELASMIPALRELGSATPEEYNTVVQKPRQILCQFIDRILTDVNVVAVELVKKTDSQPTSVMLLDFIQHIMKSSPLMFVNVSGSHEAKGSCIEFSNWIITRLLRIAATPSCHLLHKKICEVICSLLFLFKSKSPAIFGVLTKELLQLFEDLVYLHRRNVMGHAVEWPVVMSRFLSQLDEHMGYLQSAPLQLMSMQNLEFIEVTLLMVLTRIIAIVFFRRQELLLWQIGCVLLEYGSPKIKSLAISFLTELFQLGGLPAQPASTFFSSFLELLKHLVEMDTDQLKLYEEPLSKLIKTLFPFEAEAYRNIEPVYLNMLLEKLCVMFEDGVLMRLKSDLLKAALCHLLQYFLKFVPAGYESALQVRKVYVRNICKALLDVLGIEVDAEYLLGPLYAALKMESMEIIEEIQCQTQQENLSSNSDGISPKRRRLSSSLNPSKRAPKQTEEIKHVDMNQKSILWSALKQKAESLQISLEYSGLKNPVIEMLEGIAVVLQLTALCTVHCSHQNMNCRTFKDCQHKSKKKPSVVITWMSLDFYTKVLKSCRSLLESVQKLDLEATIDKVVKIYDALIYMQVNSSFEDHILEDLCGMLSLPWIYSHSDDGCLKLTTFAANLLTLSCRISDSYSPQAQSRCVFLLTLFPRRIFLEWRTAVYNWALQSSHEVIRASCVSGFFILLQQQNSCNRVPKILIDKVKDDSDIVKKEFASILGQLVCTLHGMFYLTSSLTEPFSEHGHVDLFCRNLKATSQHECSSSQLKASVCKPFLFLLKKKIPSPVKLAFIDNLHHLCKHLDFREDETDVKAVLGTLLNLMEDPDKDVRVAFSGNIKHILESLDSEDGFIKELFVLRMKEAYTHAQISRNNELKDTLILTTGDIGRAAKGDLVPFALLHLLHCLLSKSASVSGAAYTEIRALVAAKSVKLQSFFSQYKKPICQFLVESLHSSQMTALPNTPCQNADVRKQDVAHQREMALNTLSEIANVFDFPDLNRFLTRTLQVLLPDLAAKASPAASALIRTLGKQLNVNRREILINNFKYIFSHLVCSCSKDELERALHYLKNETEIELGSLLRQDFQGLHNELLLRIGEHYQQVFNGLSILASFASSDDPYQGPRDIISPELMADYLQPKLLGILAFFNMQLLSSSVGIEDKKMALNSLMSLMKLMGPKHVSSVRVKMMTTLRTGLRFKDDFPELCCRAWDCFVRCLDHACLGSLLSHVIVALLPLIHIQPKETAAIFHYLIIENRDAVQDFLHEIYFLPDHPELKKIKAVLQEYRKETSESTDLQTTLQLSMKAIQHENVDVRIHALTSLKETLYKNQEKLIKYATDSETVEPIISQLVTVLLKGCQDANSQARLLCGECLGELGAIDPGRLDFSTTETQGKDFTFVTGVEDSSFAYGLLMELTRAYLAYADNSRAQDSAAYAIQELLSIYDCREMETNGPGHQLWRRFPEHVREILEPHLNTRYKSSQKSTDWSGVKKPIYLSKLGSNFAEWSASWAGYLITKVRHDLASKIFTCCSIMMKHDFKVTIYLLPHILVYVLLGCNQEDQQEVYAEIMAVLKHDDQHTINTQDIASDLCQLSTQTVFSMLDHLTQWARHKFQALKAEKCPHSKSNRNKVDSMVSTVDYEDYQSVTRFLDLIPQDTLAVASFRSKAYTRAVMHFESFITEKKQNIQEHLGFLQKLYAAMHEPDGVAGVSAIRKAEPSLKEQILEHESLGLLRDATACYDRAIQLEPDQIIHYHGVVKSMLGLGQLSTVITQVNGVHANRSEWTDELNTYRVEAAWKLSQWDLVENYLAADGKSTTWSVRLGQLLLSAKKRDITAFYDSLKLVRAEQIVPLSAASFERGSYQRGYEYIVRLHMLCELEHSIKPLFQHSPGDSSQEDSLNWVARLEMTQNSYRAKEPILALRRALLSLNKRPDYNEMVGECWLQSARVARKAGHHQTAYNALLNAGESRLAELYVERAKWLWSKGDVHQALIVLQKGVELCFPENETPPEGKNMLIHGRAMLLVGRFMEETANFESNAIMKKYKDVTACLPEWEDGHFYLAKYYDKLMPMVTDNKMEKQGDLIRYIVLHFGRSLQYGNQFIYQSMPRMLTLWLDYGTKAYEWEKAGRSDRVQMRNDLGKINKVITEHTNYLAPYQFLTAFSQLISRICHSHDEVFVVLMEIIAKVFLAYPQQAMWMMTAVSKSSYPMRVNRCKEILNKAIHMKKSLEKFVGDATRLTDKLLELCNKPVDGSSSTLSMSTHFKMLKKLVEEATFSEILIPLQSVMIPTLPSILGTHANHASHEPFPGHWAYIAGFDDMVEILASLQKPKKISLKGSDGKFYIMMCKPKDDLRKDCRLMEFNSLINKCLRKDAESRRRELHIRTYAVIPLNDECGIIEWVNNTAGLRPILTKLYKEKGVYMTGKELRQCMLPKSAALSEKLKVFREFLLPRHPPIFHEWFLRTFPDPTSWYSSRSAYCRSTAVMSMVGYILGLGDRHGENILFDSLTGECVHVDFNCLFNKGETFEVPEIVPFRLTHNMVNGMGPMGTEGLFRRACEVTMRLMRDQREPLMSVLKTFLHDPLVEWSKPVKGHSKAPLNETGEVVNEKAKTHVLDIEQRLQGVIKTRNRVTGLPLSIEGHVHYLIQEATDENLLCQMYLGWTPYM

The subject of series [8] is HT-29. In words: Antitumor activity against human HT-29 cells harboring PIK3CA P449T mutant xenografted in Balb/c nu/nu mouse assessed as tumor growth inhibition at 30 mg/kg, po administered daily via gavage for 27 days relative to control. Conditions: HT-29, po, 648 h, read-out: TGI. The format is functional. In outline:
as §1

In series [9] the target is Serine/threonine-protein kinase mTOR (Homo sapiens, UniProt P42345). In words: Inhibition of recombinant human GST-tagged mTOR catalytic domain (1360 to 2549 residues) expressed in baculovirus expression system using GFP-4EBP1 as substrate measured after 1 hr by Lathascreen method.
Another series addresses PI3K p110 beta/p85 alpha (Homo sapiens, UniProt P42338). The experiment in a line: Inhibition of recombinant human full-length N-terminal His6-tagged p110beta/recombinant human full length p85alpha expressed in baculovirus infected Sf21 insect cells using PIP2 as substrate measured after 1 hr by Alexa633 Tracer-based fluorescence polarization assay.
In series [10] the target is PI3-kinase p110-delta/p85-alpha (Homo sapiens, UniProt O00329). In words: Inhibition of recombinant human full-length N-terminal His6-tagged p110delta/recombinant human full length p85alpha expressed in baculovirus infected Sf21 insect cells using PIP2 as substrate measured after 1 hr by Alexa633 Tracer-based fluorescence polarization assay.

The source made the active and inactive calls. No cut-off for these calls is given here. Bounds are passed on as bounds.

Chain of PI3-kinase p110-alpha/p85-alpha (P27986 whole entry): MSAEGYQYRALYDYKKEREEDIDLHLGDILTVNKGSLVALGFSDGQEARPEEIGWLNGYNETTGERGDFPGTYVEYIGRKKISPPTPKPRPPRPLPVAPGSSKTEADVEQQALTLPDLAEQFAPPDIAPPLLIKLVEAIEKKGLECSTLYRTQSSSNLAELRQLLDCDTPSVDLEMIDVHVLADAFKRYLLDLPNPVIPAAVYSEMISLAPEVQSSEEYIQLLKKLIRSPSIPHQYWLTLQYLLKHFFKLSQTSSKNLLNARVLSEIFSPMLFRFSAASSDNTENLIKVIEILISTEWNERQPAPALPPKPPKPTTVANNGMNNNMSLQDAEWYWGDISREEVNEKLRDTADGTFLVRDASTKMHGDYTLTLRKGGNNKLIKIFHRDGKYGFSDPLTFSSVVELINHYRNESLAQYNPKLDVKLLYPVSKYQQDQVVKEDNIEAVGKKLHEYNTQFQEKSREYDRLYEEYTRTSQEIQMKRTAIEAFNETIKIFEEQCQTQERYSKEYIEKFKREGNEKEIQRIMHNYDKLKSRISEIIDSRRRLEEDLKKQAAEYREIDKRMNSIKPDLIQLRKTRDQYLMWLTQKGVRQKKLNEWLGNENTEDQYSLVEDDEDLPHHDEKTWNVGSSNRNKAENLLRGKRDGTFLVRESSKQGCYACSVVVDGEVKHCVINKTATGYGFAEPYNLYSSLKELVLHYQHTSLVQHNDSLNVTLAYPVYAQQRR
Chain of PI3-kinase p110-alpha/p85-alpha (P42336 whole entry): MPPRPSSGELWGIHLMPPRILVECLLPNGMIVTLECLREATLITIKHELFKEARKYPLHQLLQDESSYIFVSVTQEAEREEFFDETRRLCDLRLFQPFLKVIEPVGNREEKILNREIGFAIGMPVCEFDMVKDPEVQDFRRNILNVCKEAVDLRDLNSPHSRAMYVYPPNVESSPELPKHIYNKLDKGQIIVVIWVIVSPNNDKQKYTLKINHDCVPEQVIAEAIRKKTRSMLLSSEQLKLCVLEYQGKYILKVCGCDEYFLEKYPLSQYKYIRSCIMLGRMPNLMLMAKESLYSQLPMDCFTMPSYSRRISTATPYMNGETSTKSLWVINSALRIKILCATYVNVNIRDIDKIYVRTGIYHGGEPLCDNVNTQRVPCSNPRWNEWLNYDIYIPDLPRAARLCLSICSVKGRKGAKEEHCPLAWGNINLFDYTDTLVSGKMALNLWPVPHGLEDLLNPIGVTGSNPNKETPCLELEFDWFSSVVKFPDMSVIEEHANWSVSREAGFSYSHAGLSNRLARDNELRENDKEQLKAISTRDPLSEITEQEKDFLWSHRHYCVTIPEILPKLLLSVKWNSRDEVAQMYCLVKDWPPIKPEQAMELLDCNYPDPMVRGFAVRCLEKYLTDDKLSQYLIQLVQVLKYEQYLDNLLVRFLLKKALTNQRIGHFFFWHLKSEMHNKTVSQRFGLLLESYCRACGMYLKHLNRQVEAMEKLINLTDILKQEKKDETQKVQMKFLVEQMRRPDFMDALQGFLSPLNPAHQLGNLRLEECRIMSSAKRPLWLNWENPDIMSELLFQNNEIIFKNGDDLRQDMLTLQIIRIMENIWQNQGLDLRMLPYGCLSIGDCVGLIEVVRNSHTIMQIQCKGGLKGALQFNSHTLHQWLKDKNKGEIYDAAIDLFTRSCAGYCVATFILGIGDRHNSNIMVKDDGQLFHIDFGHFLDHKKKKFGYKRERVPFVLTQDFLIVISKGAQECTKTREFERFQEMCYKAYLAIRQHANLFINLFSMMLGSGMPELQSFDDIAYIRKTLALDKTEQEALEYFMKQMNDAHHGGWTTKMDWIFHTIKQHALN

Broadly, the IC50 is the midpoint of a concentration-inhibition curve. As for `Nc1cc(C(F)(F)F)c(-c2cc(C3(S(=O)(=O)c4ccc(F)cc4)CC3)nc(N3CCOCC3)n2)cn1`, the IC50 was determined as 1280 nM in series [1], 572 nM in the series with MCF7, 619 nM in the series on T47D and 57 nM in series [2].

With `CS(=O)(=O)C1(c2cc(-c3cnc(N)cc3C(F)(F)F)nc(N3CCOCC3)n2)CCCC1`, the IC50 in [1] came out at 384 nM; in the series with MCF7 it was 340 nM; in the series on T47D, 218 nM.

In the case of `Nc1cc(C(F)(F)F)c(-c2cc(C3(S(=O)(=O)c4ccccc4F)CC3)nc(N3CCOCC3)n2)cn1`, the half-inhibitory concentration (IC50) stood at 367 nM in series [1], 184 nM in the series with MCF7, 129 nM in the series on T47D and 7 nM in series [2].

As for `CCS(=O)(=O)C1(c2cc(-c3cnc(N)cc3C(F)(F)F)nc(N3CCOCC3)n2)CC1`, the IC50 in [1] was 301 nM; in the series with MCF7 it was 295 nM; in the series with T47D, 225 nM.

On to `CC(C)(c1cc(-c2cnc(N)cc2F)nc(N2CCOCC2)n1)S(C)(=O)=O`, for which the IC50 in series [1] was found to be 215 nM; with MCF7 it was 104 nM; with T47D it was 123 nM; in [2] it was 66 nM. For the same compound, the CLint scaled was 5 to 16 mL/min/kg in series [3] and 40 to 140 mL/min/kg in series [4].

Take `CS(=O)(=O)C(F)c1cc(-c2cnc(N)cc2C(F)(F)F)nc(N2CCOCC2)n1` (configuration not stated): the half-maximal inhibitory concentration (IC50) in [1] came out at 2450 nM; in the series on MCF7, 1140 nM; with T47D, 1160 nM; in [2] it was 56 nM.

For `Nc1cc(C(F)(F)F)c(-c2cc(N3CCOCC3)nc(N3CCOCC3)n2)cn1` [BUPARLISIB], the IC50 was 365 nM in series [1], 206 nM in the series with MCF7, 286 nM in the series on T47D and 886 nM in the series on HUVEC. For the same compound, the values for the CLint scaled in series [3] and in series [4] were 10.9 mL/min/kg and 151 mL/min/kg, respectively. In addition, in the series with HT-29 [5], the result was Active. Also, in the series on HT-29 [6], the inhibition in vivo at 15 mg/kg came to 39.4%. In addition, the Activity in the series with Mus musculus is over 25%. For the same compound, the inhibition entry in [7] was “inactive”. In the series on HT-29 [8], the inhibition in vivo at 30 mg/kg is 55.7%.

With `CS(=O)(=O)C(F)(F)c1cc(-c2cnc(N)cc2C(F)(F)F)nc(N2CCOCC2)n1`, the IC50 in series [1] amounted to 846 nM; in the series with MCF7 it was 408 nM; in the series with T47D it was 513 nM; in series [2] it was 25 nM.

Regarding `C[C@@H]1COCCN1c1nc(-c2cnc(N)cc2C(F)(F)F)cc(C2(S(C)(=O)=O)CC2)n1`, the IC50 in [2] came to 223 nM.

On to `CS(=O)(=O)C1(c2cc(-c3cnc(N)cc3C(F)(F)F)nc(N3CCOCC3)n2)CCC1`, for which the IC50 in series [1] was 248 nM; with MCF7 it was 134 nM; in the series with T47D, 138 nM; in series [2], 15 nM.

Consider `C[C@H]1COCCN1c1nc(-c2cnc(N)cc2C(F)(F)F)cc(C(C)(C)S(C)(=O)=O)n1`, for which the IC50 in series [1] amounted to 306 nM; in the series with MCF7, 214 nM; in the series on T47D, 175 nM.

For `CC(C)(c1cc(-c2cnc(N)cc2C(F)(F)F)nc(N2CCOCC2)n1)S(=O)(=O)c1ccccc1`, the IC50 in series [1] turned out to be 1550 nM; in the series on MCF7, 897 nM; in the series on T47D, 478 nM; in series [2], 9 nM.

In the case of `Nc1cc(C(F)(F)F)c(-c2cc(C3(S(=O)(=O)c4cccc(F)c4)CC3)nc(N3CCOCC3)n2)cn1`, the half-maximal inhibitory concentration (IC50) in [1] is 606 nM; in the series with MCF7, 286 nM; with T47D, 242 nM; in series [2] it was 14 nM.

With `C[C@H]1COCCN1c1nc(-c2cnc(N)cc2C(F)(F)F)cc(C2(S(C)(=O)=O)CCCC2)n1`, the IC50 in [1] amounted to 674 nM; with MCF7 it was 159 nM; in the series with T47D, 139 nM; in [2], 22 nM.

On to `CS(=O)(=O)Cc1cc(-c2cnc(N)cc2C(F)(F)F)nc(N2CCOCC2)n1`, for which the half-inhibitory concentration (IC50) was found to be 3010 nM in series [1], 1510 nM in the series on MCF7, 14000 nM in series [9] and 1670 nM with T47D. Moreover, the inhibition entry in series [7] is “inactive”.

For `CC(C)(c1cc(-c2cnc(N)cc2C(F)(F)F)nc(N2CCOCC2)n1)S(C)(=O)=O`, the results for the 50% inhibitory concentration (IC50) (in series [1]; in the series with MCF7; with T47D) were 312 nM, 224 nM and 58 nM, respectively.

As to `CC(C)C(c1cc(-c2cnc(N)cc2C(F)(F)F)nc(N2CCOCC2)n1)S(C)(=O)=O` (configuration not stated), the IC50 in series [2] stood at 218 nM.

For the compound `CS(=O)(=O)C1(c2cc(-c3cnc(N)cc3F)nc(N3CCOCC3)n2)CC1`, the 50% inhibitory concentration (IC50) was 369 nM in series [1], 27 nM in the series with MCF7, 62 nM with T47D and 41 nM in [2]. The CLint scaled fell in the range of 5 to 16 mL/min/kg in series [3] and 40 to 140 mL/min/kg in series [4].

Turning to `C[C@H]1COCCN1c1nc(-c2cnc(N)cc2F)cc(C(C)(C)S(C)(=O)=O)n1`, the half-inhibitory concentration (IC50) in series [1] came to 121 nM; with MCF7, 15 nM; with T47D, 33 nM; in series [2], 20 nM. Moreover, the CLint scaled in series [3] is 5 to 16 mL/min/kg; in series [4], 40 to 140 mL/min/kg.

Turning to `Nc1cc(C(F)(F)F)c(-c2cc(C3(S(=O)(=O)c4ccccc4)CC3)nc(N3CCOCC3)n2)cn1`, the IC50 in series [1] came out at 668 nM; in the series on MCF7, 513 nM; with T47D it was 324 nM.

In the case of `CC(C)S(=O)(=O)C1(c2cc(-c3cnc(N)cc3C(F)(F)F)nc(N3CCOCC3)n2)CC1`, the 50% inhibitory concentration (IC50) was determined as 430 nM in series [1], 437 nM in the series on MCF7, 160 nM in the series on T47D and 58 nM in [2].

Take `CS(=O)(=O)C1(c2cc(-c3cnc(N)cc3C(F)(F)F)nc(N3CCOCC3)n2)CCCCC1`: the IC50 in series [2] was determined as 321 nM.

For `CCS(=O)(=O)C(C)(C)c1cc(-c2cnc(N)cc2C(F)(F)F)nc(N2CCOCC2)n1`, the IC50 amounted to 947 nM in series [1], 512 nM in the series with MCF7, 552 nM with T47D and 40 nM in series [2].

For `CC(C)S(=O)(=O)C(C)(C)c1cc(-c2cnc(N)cc2C(F)(F)F)nc(N2CCOCC2)n1`, the half-maximal inhibitory concentration (IC50) in [1] came to 1180 nM; in the series on MCF7 it was 599 nM; with T47D, 1060 nM; in [2] it was 65 nM.

In the case of `CS(=O)(=O)C1(c2cc(-c3cnc(N)cc3C(F)(F)F)nc(N3CCOCC3)n2)CC1`, the CLint scaled in [3] was determined as 9.86 mL/min/kg; in series [4] it was 185 mL/min/kg. Further, the half-maximal inhibitory concentration (IC50) in series [9] stood at 1680 nM. In addition, the inhibition result in [7] is “inactive”.

Take `C[C@H]1COCCN1c1nc(-c2cnc(N)cc2C(F)(F)F)cc(C2(S(C)(=O)=O)CC2)n1`: the IC50 in series [1] stood at 546 nM; at PI3K p110 beta/p85 alpha, 264 nM; in series [10] it was 197 nM; with MCF7, 112 nM; in [9], 2120 nM; in the series with T47D, 129 nM. Moreover, in series [2], the IC50 lay in the range of 9 to 16 nM. The inhibition entry in series [7] was “inactive”.

Consider `C[C@H]1COCCN1c1nc(-c2cnc(N)cc2C(F)(F)F)cc(C2(S(C)(=O)=O)CCC2)n1`, for which the concentration for half-maximal inhibition (IC50) was determined as 184 nM in series [1], 78 nM in the series with MCF7, 93 nM in the series with T47D and 6 nM in series [2].
